Measurements from ChEMBL document CHEMBL1152805, “Dual inhibitors of phosphodiesterase-4 and serotonin reuptake” (J Med Chem, 2009).
Active and inactive are the calls of the source. The calls are words filed in the database; no cut-off is given here.

What was measured:
Mus musculus [1] = test: Antidepressant activity in ICR mouse assessed as decrease in immobility duration at 10 umol/kg, ip administered 30 mins prior to test after 1 week by forced swimming test; assay type: functional, organism-based
Outline: (§1)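 Male ICR mice (26.2 ± 0.3 g), 12 h light cycle. Drug in 0.9% saline with 5% DMSO, given i.p. 30 min before the forced-swim test. Lower doses were tested first, then higher doses 1 week later after re-randomization. Swim pretest on 2 successive days, test 24 h later: 6 min in a cylinder with 28 cm of water at 23 ± 1°C, recording immobility. n = 9–11; ANOVA with Dunnett's test.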

[2] = target: 3',5'-cyclic-AMP phosphodiesterase 4B (Homo sapiens, UniProt Q07343); test: Inhibition of human recombinant PDE4B3 assessed as inhibition of cAMP hydrolysis
Chain of 3',5'-cyclic-AMP phosphodiesterase 4B (Q07343 whole entry): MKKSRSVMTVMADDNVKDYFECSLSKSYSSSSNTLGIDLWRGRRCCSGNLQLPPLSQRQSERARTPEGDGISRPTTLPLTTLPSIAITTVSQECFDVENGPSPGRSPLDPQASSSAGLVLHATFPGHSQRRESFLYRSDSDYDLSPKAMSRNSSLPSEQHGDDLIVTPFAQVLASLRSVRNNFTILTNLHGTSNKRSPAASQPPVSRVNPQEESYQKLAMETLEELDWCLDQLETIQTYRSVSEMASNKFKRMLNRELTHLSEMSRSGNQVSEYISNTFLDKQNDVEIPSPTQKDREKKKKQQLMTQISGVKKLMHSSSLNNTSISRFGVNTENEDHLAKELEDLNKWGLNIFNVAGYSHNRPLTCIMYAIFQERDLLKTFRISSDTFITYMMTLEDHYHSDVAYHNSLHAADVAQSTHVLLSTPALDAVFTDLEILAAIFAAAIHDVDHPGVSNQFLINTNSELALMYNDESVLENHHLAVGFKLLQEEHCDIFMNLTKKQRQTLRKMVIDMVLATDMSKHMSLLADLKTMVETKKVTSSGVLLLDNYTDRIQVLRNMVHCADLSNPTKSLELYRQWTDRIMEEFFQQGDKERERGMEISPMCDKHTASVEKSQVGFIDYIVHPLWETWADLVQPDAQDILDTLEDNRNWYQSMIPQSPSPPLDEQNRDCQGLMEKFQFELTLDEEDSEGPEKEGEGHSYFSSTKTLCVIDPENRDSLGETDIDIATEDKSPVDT

Mus musculus [3] = test: Antidepressant activity in ICR mouse assessed as decrease in immobility duration at 1 umol/kg, ip administered 30 mins prior to test by forced swimming test; assay type: functional, organism-based; outline: as §1
Mus musculus [4] = test: Antidepressant activity in BALB/c mouse assessed as decrease in immobility duration at 1 mg/kg, ip administered 23 hrs, 5 hrs and 1 hr prior to test measured after 4 weeks by forced swimming test; assay type: functional, organism-based; design: dose 1 mg/kg
Outline: (§2)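 Male Balb/c mice (22.4 ± 0.1 g), second session run 4 weeks after the first. Drug in 0.9% saline with 5% DMSO (vehicle alone as control), given i.p. 23, 5 and 1 hr before the forced-swim test, with no pretest training. Each mouse was placed 6 min in a water-filled cylinder (23 ± 1°C) and immobility duration recorded. n = 10–11; one-way ANOVA with Dunnett's test.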

Mus musculus [5] = test: Antidepressant activity in ICR mouse assessed as decrease in immobility duration at 5 umol/kg, ip administered 30 mins prior to test after 1 week by forced swimming test; assay type: functional, organism-based; outline: as §1
Liver microsomes = test: Metabolic stability in human liver microsomes assessed as half life after 60 mins by HPLC in presence of NADPH; assay type: ADME, Microsome; details: 1 h
Outline: (§3)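 Liver microsomes (0.5 mg protein) in potassium phosphate buffer, pH 7.4, with an NADPH-generating system (NADP+, glucose-6-phosphate, G6P dehydrogenase), DETAPAC and MgCl2. Test compound added at 40 µM and incubated at 37 °C with shaking. Samples stopped with CH2Cl2/2-propanol at 0, 10, 25, 40 and 60 min. Substrate loss measured by HPLC and half-life calculated.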

Mus musculus [6] = test: Antidepressant activity in ICR mouse assessed as decrease in immobility duration at 0.5 umol/kg, ip administered 30 mins prior to test by forced swimming test; assay type: functional, organism-based; outline: as §1
[7] = Metabolic stability in mouse liver microsomes assessed as half life at 40 uM after 60 mins by HPLC in presence of NADPH; assay type: ADME, Microsome; details: 1 h; outline: as §3
Mus musculus [8] = test: Antidepressant activity in BALB/c mouse assessed as decrease in immobility duration at 37.4 umol/kg, ip administered 23 hrs, 5 hrs and 1 hr prior to test measured after 4 weeks by forced swimming test; assay type: functional, organism-based; outline: as §2
[9] = target: 3',5'-cyclic-AMP phosphodiesterase 4A (Homo sapiens, UniProt P27815); test: Inhibition of human recombinant PDE4A1 assessed as inhibition of cAMP hydrolysis
Chain of 3',5'-cyclic-AMP phosphodiesterase 4A (P27815 whole entry): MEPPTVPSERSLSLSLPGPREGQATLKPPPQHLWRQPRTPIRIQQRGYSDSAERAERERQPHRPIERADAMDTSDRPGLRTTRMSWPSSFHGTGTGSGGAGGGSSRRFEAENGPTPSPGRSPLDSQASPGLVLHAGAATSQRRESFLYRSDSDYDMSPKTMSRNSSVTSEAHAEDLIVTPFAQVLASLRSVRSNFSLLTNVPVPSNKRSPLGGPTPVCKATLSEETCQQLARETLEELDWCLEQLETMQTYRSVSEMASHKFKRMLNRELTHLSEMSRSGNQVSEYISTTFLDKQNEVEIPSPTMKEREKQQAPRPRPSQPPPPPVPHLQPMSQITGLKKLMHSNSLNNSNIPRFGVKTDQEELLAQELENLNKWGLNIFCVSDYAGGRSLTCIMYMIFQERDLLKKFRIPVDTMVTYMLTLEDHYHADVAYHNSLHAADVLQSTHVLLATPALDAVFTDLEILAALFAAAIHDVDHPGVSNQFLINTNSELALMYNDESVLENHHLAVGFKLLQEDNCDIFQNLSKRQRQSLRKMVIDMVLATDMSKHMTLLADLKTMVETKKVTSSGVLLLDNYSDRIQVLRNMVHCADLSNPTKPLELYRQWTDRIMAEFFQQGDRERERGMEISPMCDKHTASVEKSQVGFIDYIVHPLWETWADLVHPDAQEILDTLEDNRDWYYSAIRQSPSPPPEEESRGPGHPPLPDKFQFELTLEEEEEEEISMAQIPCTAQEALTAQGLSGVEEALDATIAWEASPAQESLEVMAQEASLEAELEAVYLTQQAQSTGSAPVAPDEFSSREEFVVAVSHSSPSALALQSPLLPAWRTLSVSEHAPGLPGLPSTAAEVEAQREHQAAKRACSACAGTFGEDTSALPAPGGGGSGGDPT

[10] = target: T1, Sodium-dependent dopamine transporter (Homo sapiens, UniProt Q01959); test: Displacement of [3H]dopamine from human recombinant DAT expressed in HEK293 cells by scintillation counting; assay type: cell-based
T1 sequence (Q01959 whole entry): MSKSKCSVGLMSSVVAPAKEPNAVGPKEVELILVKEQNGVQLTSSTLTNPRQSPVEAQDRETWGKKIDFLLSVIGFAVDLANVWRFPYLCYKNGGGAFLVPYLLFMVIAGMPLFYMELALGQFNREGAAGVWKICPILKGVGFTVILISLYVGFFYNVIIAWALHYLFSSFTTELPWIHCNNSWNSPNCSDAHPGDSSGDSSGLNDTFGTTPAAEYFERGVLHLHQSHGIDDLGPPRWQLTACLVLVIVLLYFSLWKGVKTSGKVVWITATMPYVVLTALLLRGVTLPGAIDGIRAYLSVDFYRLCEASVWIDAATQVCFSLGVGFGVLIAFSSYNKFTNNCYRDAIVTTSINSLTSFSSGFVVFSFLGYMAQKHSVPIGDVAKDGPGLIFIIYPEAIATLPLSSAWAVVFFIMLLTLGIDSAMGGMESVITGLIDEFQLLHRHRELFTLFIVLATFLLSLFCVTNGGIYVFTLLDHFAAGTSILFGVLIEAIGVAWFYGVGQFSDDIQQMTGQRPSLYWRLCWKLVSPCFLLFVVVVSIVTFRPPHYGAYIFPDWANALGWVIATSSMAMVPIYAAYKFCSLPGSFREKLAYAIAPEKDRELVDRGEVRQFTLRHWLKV
Outline: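 Suspended HEK-hDAT cells preincubated 10 min at 25 °C with test compound in Krebs-HEPES buffer. [3H]dopamine then added (20 nM final) for 10 min. Uptake stopped by filtration onto polyethylenimine-soaked GF/C filters, and radioactivity counted. Specific uptake defined with 5 µM mazindol. Triplicates, 3–4 experiments; Ki by Cheng-Prusoff.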

Mus musculus [11] = test: Antidepressant activity in BALB/c mouse assessed as decrease in immobility duration at 32.3 umol/kg, ip administered 23 hrs, 5 hrs and 1 hr prior to test measured after 4 weeks by forced swimming test; assay type: functional, organism-based
Outline: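 Male Balb/c mice received subchronic i.p. dosing at 23, 5 and 1 hr before the forced-swim test, with no pretest training. This session ran 4 weeks after the acute session. Vehicle was saline with 5% DMSO. The swim lasted 6 min in a cylinder of water 28 cm deep at 23 ± 1°C, scoring immobility duration. n = 10–11. One-way ANOVA with Dunnett's test.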

Mus musculus [12] = test: Antidepressant activity in BALB/c mouse assessed as decrease in immobility duration at 20 mg/kg, ip administered 30 mins prior to test by forced swimming test; assay type: functional, organism-based; design: dose 20 mg/kg
Outline: (§4)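 Acute dosing in male Balb/c mice (22.4 ± 0.1 g), i.p. 30 min before the forced-swim test. Vehicle was saline with 5% DMSO. Pretest swims were given on two successive days, then the test 24 h later. Each swim lasted 6 min in a cylinder of water 28 cm deep at 23 ± 1°C, scoring immobility (upright floating). n = 10–11. One-way ANOVA with Dunnett's test.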

Mus musculus [13] = test: Antidepressant activity in ICR mouse assessed as decrease in immobility duration at 40 mg/kg, ip by forced swimming test; assay type: functional, organism-based; design: dose 40 mg/kg
Mus musculus [14] = test: Antidepressant activity in ICR mouse assessed as decrease in immobility duration at 65 umol/kg, ip administered 30 mins prior to test by forced swimming test; assay type: functional, organism-based
Mus musculus [15] = test: Antidepressant activity in ICR mouse assessed as decrease in immobility duration at 0.5 mg/kg, ip by forced swimming test; assay type: functional, organism-based; design: dose 0.5 mg/kg
Mus musculus [16] = test: Antidepressant activity in ICR mouse assessed as decrease in immobility duration at 0.5 mg/kg, ip once a day for 8 days by forced swimming test; assay type: functional, organism-based; design: dose 0.5 mg/kg
Mus musculus [17] = test: Antidepressant activity in BALB/c mouse assessed as decrease in immobility duration at 37.4 umol/kg, ip administered 30 mins prior to test by forced swimming test; assay type: functional, organism-based
Outline: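 Acute dosing in male Balb/c mice (22.4 ± 0.1 g). Drug in 0.9% saline with 5% DMSO, given i.p. 30 min before the forced-swim test. Swim pretest once daily on 2 successive days, then test 24 h later. Each session was 6 min in a cylinder filled to 28 cm with water at 23 ± 1°C, scoring immobility duration. n = 10–11; ANOVA with Dunnett's test.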

Mus musculus [18] = test: Antidepressant activity in BALB/c mouse assessed as decrease in immobility duration at 35.5 umol/kg, ip administered 30 mins prior to test by forced swimming test; assay type: functional, organism-based; outline: as §4
[19] = target: T2, Sodium-dependent noradrenaline transporter (Homo sapiens, UniProt P23975); test: Displacement of [125I]RTI-55 from human recombinant NET expressed in HEK293 cells by scintillation counting; assay type: cell-based
T2 sequence (P23975 whole entry): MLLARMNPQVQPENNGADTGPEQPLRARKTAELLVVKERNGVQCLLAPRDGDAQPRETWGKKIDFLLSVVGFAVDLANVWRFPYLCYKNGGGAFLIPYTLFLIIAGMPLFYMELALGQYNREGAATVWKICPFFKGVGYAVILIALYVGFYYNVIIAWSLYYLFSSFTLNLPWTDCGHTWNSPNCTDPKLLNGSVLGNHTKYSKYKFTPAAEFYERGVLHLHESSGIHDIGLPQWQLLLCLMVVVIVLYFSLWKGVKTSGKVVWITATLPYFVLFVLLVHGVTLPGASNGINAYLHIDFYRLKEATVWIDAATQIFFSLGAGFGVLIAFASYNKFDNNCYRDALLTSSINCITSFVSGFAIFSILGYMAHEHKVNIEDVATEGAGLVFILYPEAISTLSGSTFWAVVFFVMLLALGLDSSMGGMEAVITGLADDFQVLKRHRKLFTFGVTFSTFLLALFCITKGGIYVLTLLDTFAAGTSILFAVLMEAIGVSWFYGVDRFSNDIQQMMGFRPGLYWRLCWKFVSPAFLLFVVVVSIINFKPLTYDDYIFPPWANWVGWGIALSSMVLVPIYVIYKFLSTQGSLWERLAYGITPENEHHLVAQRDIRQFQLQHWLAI

[20] = target: 3',5'-cyclic-AMP phosphodiesterase 4D (Homo sapiens, UniProt Q08499); test: Inhibition of human recombinant PDE4D3
Chain of 3',5'-cyclic-AMP phosphodiesterase 4D (Q08499 whole entry): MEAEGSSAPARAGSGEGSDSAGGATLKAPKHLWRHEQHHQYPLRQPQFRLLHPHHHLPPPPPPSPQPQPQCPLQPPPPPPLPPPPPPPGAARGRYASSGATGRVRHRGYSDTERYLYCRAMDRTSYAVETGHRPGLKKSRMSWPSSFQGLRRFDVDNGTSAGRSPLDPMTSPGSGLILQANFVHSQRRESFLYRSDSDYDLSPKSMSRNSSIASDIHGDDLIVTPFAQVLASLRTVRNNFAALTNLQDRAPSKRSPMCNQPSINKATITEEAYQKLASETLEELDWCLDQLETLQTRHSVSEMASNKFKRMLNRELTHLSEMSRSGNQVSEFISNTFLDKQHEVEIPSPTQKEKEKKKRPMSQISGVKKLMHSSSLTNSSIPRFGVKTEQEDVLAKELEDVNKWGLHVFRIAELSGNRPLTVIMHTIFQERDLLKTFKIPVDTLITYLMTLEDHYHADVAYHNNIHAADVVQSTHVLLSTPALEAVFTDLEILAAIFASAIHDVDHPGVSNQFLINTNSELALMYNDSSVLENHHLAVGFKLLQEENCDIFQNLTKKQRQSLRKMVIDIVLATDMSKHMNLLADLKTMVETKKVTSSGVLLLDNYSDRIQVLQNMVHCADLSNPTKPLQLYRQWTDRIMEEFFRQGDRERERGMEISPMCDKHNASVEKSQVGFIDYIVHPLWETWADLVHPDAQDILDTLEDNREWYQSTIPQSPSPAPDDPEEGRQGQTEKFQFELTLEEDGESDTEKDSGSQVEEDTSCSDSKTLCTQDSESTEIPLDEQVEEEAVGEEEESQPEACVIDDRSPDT

[21] = target: T2, Sodium-dependent noradrenaline transporter; test: Displacement of [3H]norepinephrine from human recombinant NET expressed in HEK293 cells by scintillation counting; assay type: cell-based
[22] = target: T1, Sodium-dependent dopamine transporter; test: Displacement of [125I]RTI-55 from human recombinant DAT expressed in HEK293 cells by scintillation counting; assay type: cell-based
[23] = target: T3, Sodium-dependent serotonin transporter (Homo sapiens, UniProt P31645); assay type: cell-based, HEK293
T3 sequence (P31645 whole entry): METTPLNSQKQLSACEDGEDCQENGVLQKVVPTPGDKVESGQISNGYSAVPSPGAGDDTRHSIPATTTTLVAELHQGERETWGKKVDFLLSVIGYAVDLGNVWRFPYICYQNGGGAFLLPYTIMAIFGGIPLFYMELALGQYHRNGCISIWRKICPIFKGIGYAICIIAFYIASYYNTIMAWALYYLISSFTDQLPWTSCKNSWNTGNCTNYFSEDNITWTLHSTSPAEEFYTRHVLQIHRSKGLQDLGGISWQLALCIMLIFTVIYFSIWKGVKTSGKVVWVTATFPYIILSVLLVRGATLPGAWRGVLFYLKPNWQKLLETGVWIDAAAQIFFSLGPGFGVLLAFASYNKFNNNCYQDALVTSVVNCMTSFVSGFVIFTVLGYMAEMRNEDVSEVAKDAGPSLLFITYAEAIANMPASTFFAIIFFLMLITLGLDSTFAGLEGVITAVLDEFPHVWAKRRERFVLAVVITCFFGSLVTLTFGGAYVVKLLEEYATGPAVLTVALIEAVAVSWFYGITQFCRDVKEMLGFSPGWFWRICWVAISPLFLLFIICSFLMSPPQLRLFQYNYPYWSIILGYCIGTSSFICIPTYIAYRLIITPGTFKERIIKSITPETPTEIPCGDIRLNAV

[24] = target: T3, Sodium-dependent serotonin transporter; test: biochemical; assay type: cell-based, HEK293

Structure (SMILES): COc1ccc(C2=NNC(=O)C3CC=CCC23)cc1OC (configuration not stated)
- Activity (Mus musculus [1]): Active
- Ki [2]: 250 nM
- Activity (Mus musculus [3]): Active
- Activity (Mus musculus [4]): Active
- Activity (Mus musculus [5]): Active
- Stability (Liver microsomes): Stable
- Activity (Mus musculus [6]): Active
- t1/2 [7]: 211.3 min
- Activity (Mus musculus [8]): Active
- Ki [9]: > 1000 nM

Structure (SMILES): CNCCC1CCC(CCc2cc(F)ccc2OC)O1 (configuration not stated)
- IC50 [10]: > 100 µM

Structure (SMILES): CNCCC(Oc1ccc(C(F)(F)F)cc1)c1ccccc1 (configuration not stated)
- Activity (Mus musculus [11]): inactive
- Activity (Mus musculus [12]): inactive
- Activity (Mus musculus [13]): Active
- Activity (Mus musculus [14]): Active

Structure (SMILES): COc1ccc(C2CNC(=O)C2)cc1OC1CCCC1 (configuration not stated)
- Activity (Mus musculus [15]): inactive
- Activity (Mus musculus [16]): Active

Structure (SMILES): COc1ccc(F)cc1CCC1CCC(CCN)O1 (configuration not stated)
- Activity (Mus musculus [17]): inactive
- Activity (Mus musculus [8]): inactive

Structure (SMILES): COc1ccc(F)cc1CCCC1CCC(CCN)O1 (configuration not stated)
- Activity (Mus musculus [18]): inactive

Structure (SMILES): COc1ccc(F)c(CCCC2CCC(CCNCCCCCN3N=C(c4ccc(OC)c(OC)c4)[C@H]4CC=CC[C@H]4C3=O)O2)c1 (mixture of isomers)
- Ki [19]: 7.44 µM
- Ki [2]: 500 nM
- Ki [20]: 1.2 nM
- IC50 [21]: 7.44 µM
- IC50 [10]: 5.34 µM
- Ki [22]: 5.34 µM
- Stability (Liver microsomes): Stable
- Stability [7]: Stable
- Ki [9]: > 1000 nM

Structure (SMILES): COc1ccc(F)cc1CCC1CCC(CCNCCCCCN2N=C(c3ccc(OC)c(OC)c3)[C@H]3CC=CC[C@H]3C2=O)O1 (mixture of isomers)
- Activity (Mus musculus [1]): Active
- Ki [2]: 199 nM
- Activity (Mus musculus [3]): Active
- Ki [20]: 2 nM
- IC50 [23]: 127 nM
- IC50 [10]: 3.56 µM
- Activity (Mus musculus [4]): inactive
- Activity (Mus musculus [5]): Active
- Ki [22]: 2.48 µM
- Stability (Liver microsomes): Stable
- Activity (Mus musculus [6]): Active
- t1/2 [7]: 153.9 min
- Ki [9]: > 1000 nM
- Ki [24]: 156 nM

Structure (SMILES): COc1ccc(C2=NN(CCCCCBr)C(=O)[C@@H]3CC=CC[C@H]23)cc1OC (racemic)
- IC50 [23]: > 100000 nM
- IC50 [10]: > 100 µM
- Ki [22]: > 100 µM
- Ki [24]: > 100000 nM
